Assay results from ChEMBL document CHEMBL4152216, “Syntheses and anti-pancreatic cancer activities of rakicidin A analogues” (Eur J Med Chem, 2018).

Experiments:
[1] = test system: PANC-1; test: Cytotoxicity against human PANC1 cells after 72 hrs under hypoxic condition by MTT assay; assay type: functional, cell-based; details: PANC-1, 72 h
Summary of the method: (§1)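 PANC-1, PATU8988T and ASPC-1 cells were grown in DMEM with 10% FBS at 37 °C and 5% CO2, then seeded at 4000 cells/well. Compounds were added at various concentrations after 6 h. Normoxic plates stayed at 37 °C, 5% CO2. Hypoxic plates went into a chamber purged 10 min with 5% CO2/1% O2/94% N2, sealed, at 37 °C. After 72 h, MTT was added for 4 h, formazan dissolved in DMSO and read at 570 nm. IC50 is the mean ± SD of three independent experiments.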

[2] = test system: PANC-1; test: Cytotoxicity against human PANC1 cells after 72 hrs under normoxic condition by MTT assay; assay type: functional, cell-based; details: PANC-1, 72 h; summary of the method: as §1
[3] = test system: PANC-1; test: Selectivity index, ratio of IC50 against human PANC1 cells under normoxic condition to IC50 for human PANC1 cells under hypoxic condition; assay type: functional
Summary of the method: (§2)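 Hypoxic selectivity index is IC50 (normoxia)/IC50 (hypoxia). Both IC50s come from the 72 h MTT assay in the same cell line, run under normoxia (37 °C, 5% CO2) or a sealed 1% O2/5% CO2/94% N2 chamber, each the mean of three independent experiments.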

[4] = test system: ASPC1; test: Cytotoxicity against human Aspc-1 cells after 72 hrs under normoxic condition by MTT assay; assay type: functional, cell-based; details: ASPC1, 72 h; summary of the method: as §1
[5] = test system: ASPC1; test: Cytotoxicity against human Aspc-1 cells after 72 hrs under hypoxic condition by MTT assay; assay type: functional, cell-based; details: ASPC1, 72 h; summary of the method: as §1
[6] = test system: ASPC1; test: Selectivity index, ratio of IC50 against human Aspc-1 cells under normoxic condition to IC50 for human Aspc-1 cells under hypoxic condition; assay type: functional; summary of the method: as §2
[7] = test system: PaTu 8988t; test: Cytotoxicity against human PA-TU-8988T cells after 72 hrs under normoxic condition by MTT assay; assay type: functional, cell-based; summary of the method: as §1
[8] = test system: PaTu 8988t; test: Cytotoxicity against human PA-TU-8988T cells after 72 hrs under hypoxic condition by MTT assay; assay type: functional, cell-based; summary of the method: as §1
[9] = test system: PaTu 8988t; test: Selectivity index, ratio of IC50 against human PA-TU-8988T cells under normoxic condition to IC50 for human PA-TU-8988T cells under hypoxic condition; assay type: functional; summary of the method: as §2
[10] = test system: PANC-1; test: Inhibition of cancer stem cell population of human PANC1 cells assessed as CD24+/CD44+/ESA+ cell population level at 0.15 uM after 48 hrs by flow cytometric analysis (reference value: 1.7%); assay type: functional; set-up: scale not given: the % may be the effect or the level left
[11] = target: T1, Aldehyde dehydrogenase, mitochondrial (Homo sapiens) (UniProt P05091); test: Inhibition of ALDH in human PANC1 cells assessed as aldefluor positive cells at 0.2 uM after 72 hrs in presence of DEAB by aldefluor assay (reference value: 0.455%); assay type: cell-based; set-up: scale not given: the % may be the effect or the level left
T1 sequence (whole entry): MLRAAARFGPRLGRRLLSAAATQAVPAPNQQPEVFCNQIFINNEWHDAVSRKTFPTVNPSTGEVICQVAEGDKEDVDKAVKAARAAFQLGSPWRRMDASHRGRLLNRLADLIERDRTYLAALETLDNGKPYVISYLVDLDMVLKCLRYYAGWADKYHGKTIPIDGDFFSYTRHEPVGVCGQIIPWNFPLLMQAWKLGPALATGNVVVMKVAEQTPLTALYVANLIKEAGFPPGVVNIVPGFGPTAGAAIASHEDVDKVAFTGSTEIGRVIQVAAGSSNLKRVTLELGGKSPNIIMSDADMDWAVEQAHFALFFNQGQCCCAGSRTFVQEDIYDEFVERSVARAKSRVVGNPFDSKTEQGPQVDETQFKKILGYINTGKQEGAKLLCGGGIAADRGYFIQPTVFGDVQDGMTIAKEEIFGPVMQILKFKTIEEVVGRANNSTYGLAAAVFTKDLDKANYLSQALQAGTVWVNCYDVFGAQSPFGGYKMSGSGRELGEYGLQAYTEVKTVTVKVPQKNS
Summary of the method: (§3)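 PANC-1 cells were seeded at 5×10^4 cells/well and exposed after 6 h to compound (0.2 µM; ADR 0.5 µM) for 72 h. Living cells were suspended in assay buffer and incubated with Aldefluor substrate for 60 min at 37 °C. A parallel sample received substrate plus the ALDH inhibitor DEAB as negative control. Readout was percentage of ALDH+ cells, mean ± SEM, n = 3.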

[12] = target: T1, Aldehyde dehydrogenase, mitochondrial (Homo sapiens); test: Inhibition of ALDH in human PANC1 cells assessed as aldefluor positive cells at 0.2 uM after 72 hrs by aldefluor assay (reference value: 12.5%); assay type: cell-based; set-up: scale not given: the % may be the effect or the level left; summary of the method: as §3
[13] = test system: PANC-1; test: Inhibition of tumorsphere formation in human PANC1 cells assessed as reduction in number of tumor spheres at 0.25 uM after 7 days; assay type: functional
Summary of the method: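 Tumorsphere formation: single-cell PANC-1 suspensions were plated in ultra-low-attachment wells at 2,000 cells/mL in Complete MammoCult medium, with compound at 0.25 µM. Tumorspheres were counted after 7 days. Three repeats, mean ± SEM.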

[14] = test system: PANC-1; test: Antitumor activity against human PANC1 cells xenografted in BALB/c nude mouse assessed as reduction in tumor initiating cell frequency at 0.1 to 0.25 uM measured after 7 days; assay type: functional
Summary of the method: (§4)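 PANC-1 cells were treated in vitro with compound (ADR at 0.5 µM) for 48 h, collected, and injected subcutaneously at limiting cell doses into 5-week-old female BALB/c nude mice. Tumor formation rate was scored after 7 days. Tumor-initiating frequency was derived by limiting-dilution analysis with Poisson statistics against vehicle.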

[15] = test system: Danio rerio; test: Toxicity in zebrafish xenografted with human PANC1 cells at 50 uM after 2 days by fluorescence microscopy; assay type: organism-based; details: 48 h
[16] = test system: PANC-1; test: Antitumor activity against human PANC1 cells xenografted in zebrafsh yolk assessed as tumor growth inhibition at 0.005 uM after 2 days by fluorescence microscopy; assay type: functional
Summary of the method: (§5)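 About 300 PANC-1 cells were microinjected into the yolk of 2 dpf wild-type AB zebrafish, which were held at 35 °C to 3 dpf. Fish were then randomized to 6-well plates, 30 per well, and dosed once with compound at 0.005–50 µM. Gemcitabine 66.7 µM served as positive control and 10% aqueous castor oil as blank. After 2 days at 35 °C, 15 fish per group were imaged by fluorescence microscopy. Inhibition (%) = (1 − S(sample)/S(blank)) × 100, mean ± SEM, n = 15.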

[17] = test system: PANC-1; test: Antitumor activity against human PANC1 cells xenografted in zebrafsh yolk assessed as tumor growth inhibition at 0.05 uM after 2 days by fluorescence microscopy; assay type: functional; summary of the method: as §5
[18] = test system: PANC-1; test: Antitumor activity against human PANC1 cells xenografted in zebrafsh yolk assessed as tumor growth inhibition at 0.5 uM after 2 days by fluorescence microscopy; assay type: functional; summary of the method: as §5
[19] = test system: PANC-1; test: Antitumor activity against human PANC1 cells xenografted in zebrafsh yolk assessed as tumor growth inhibition at 5 uM after 2 days by fluorescence microscopy; assay type: functional; summary of the method: as §5
[20] = test system: PANC-1; test: Antitumor activity against human PANC1 cells xenografted in zebrafsh yolk assessed as tumor growth inhibition at 50 uM after 2 days by fluorescence microscopy; assay type: functional; summary of the method: as §5
[21] = test system: ASPC1; test: Potency index, ratio of […] for rakicidin A to IC50 for test compound for cytotoxicity against human Aspc-1 cells after 72 hrs under hypoxic condition by MTT assay; assay type: functional
[22] = test system: PANC-1; test: Antitumor activity against human PANC1 cells xenografted in zebrafsh yolk assessed as tumor growth inhibition at 66.7 uM after 2 days by fluorescence microscopy; assay type: functional; summary of the method: as §5
[23] = target: T1, Aldehyde dehydrogenase, mitochondrial (Homo sapiens); test: Inhibition of ALDH in human PANC1 cells assessed as aldefluor positive cells at 0.5 uM after 72 hrs in presence of DEAB by aldefluor assay (reference value: 0.455%); assay type: cell-based; set-up: scale not given: the % may be the effect or the level left; summary of the method: as §3
[24] = target: T1, Aldehyde dehydrogenase, mitochondrial (Homo sapiens); test: Inhibition of ALDH in human PANC1 cells assessed as aldefluor positive cells at 0.5 uM after 72 hrs by aldefluor assay (reference value: 12.5%); assay type: cell-based; set-up: scale not given: the % may be the effect or the level left; summary of the method: as §3
[25] = test system: PANC-1; test: Increase in tumor initiating cell frequency in human PANC1 cells xenografted in BALB/c nude mouse at 0.5 uM measured after 7 days; assay type: cell-based; details: in vivo, 168 h; summary of the method: as §4

SMILES	IC50 [1] [nM]	IC50 [2] [nM]	Ratio IC50 [3]	IC50 [4] [nM]	IC50 [5] [nM]	Ratio IC50 [6]	IC50 [7] [nM]	IC50 [8] [nM]	Ratio IC50 [9]	Activity [10] [%]	Activity [11] [%]	Activity [12] [%]	fold change (FC) [13]	fold change (FC) [14]	Activity [15]	TGI [16] [%]	TGI [17] [%]	TGI [18] [%]	TGI [19] [%]	TGI [20] [%]	further results
C=C1/C=C/C(=O)N(C)CC(=O)N[C@@H](CC(=O)NC2CC2)C(=O)O[C@@H]([C@H](C)CCCCCCCCCCCCCC)[C@H](C)C(=O)N1	24	130	5.25	270	22	12.27	200	24	8.3	0.5	0.746	5.84	8.7	19	Non-Toxic	15	10	5	22	45	Ratio IC50 [21]: 4
Nc1ccn([C@@H]2O[C@H](CO)[C@@H](O)C2(F)F)c(=O)n1 [GEMCITABINE]	1700	400	0.24							1.4											TGI [22]: 55%
C=C1/C=C/C(=O)N(C)CC(=O)N[C@@H]([C@H](O)C(N)=O)C(=O)O[C@@H]([C@H](C)CCCCCCCCCCCC(C)C)[C@H](C)C(=O)N1	42	220	5.24	680	82	8.4	240	33	7.54	0.43	0.544	0.46	4	4.7							
COc1cccc2c1C(=O)c1c(O)c3c(c(O)c1C2=O)C[C@@](O)(C(=O)CO)C[C@@H]3O[C@H]1C[C@H](N)[C@H](O)[C@H](C)O1.Cl [DOXORUBICIN HYDROCHLORIDE]	1700	480	0.29	1600	2000	0.78				8.9											Activity [23]: 0.964%; Activity [24]: 18.8%; fold change (FC) [25]: 1.6
C=C1/C=C/C(=O)N(C)CC(=O)NCC(=O)O[C@@H]([C@H](C)CCCCCCCCCCCCCC)[C@H](C)C(=O)N1	310	2480	7.93	4170	490	8.6	2470	440	5.67						Non-Toxic	14	-2	6	26	47	
